The target of one data set is human P-gp wild-type (Homo sapiens, UniProt P08183). Type of data set: cell-based.
A further data set has as its target human P-gp Y950F (Homo sapiens, UniProt P08183, Y950F). Put plainly: Inhibition of rh123 efflux, Y950F mutant. Type of data set: cell-based.
Another data set deals with human P-gp Y953F (Homo sapiens, UniProt P08183, Y953F). Put plainly: Inhibition of rh123 efflux, Y953F mutant. Type of data set: cell-based.
The target in the next data set is human P-gp Y950F/Y953F (Homo sapiens, UniProt P08183, Y950F/Y953F). The experiment in a line: Inhibition of rh123 efflux, Y950F/Y953F double mutant. Type of data set: cell-based.
Data set [1] concerns the target T1, human P-gp Q132R (Homo sapiens, UniProt P08183, Q132R). Put plainly: Inhibition of rh123 efflux, Q132R mutant. Type of data set: cell-based. Conditions: for fold difference in IC50 values for wild-type protein and the Q132R mutant: Q132R mutant vs wild-type.
For another data set, the target named is human P-gp Q132R/Y950F (Homo sapiens, UniProt P08183, Q132R/Y950F). The experiment in a line: Inhibition of rh123 efflux, Q132R/Y950F mutant. The data set is classed as cell-based.
Another data set concerns the target human P-gp Q132R/Y953F (Homo sapiens, UniProt P08183, Q132R/Y953F). The experiment in a line: Inhibition of rh123 efflux, Q132R/Y953F mutant. Type of data set: cell-based. Conditions: for fold higher IC50 value than the Q132R mutation: Q132R/Y953F mutant vs Q132R.
The subject of data set [2] is human P-gp Q132R/Y950F/Y953F. Put plainly: Inhibition of rh123 efflux, Q132R/Y950F/Y953F triple mutant. The data set is classed as cell-based. The following applies: in the Q132R background.
The target of data set [3] is T1, human P-gp Q132R. Put plainly: Continuous monitoring of rh123 zero trans efflux, Q132R mutant. Type of data set: cell-based. The following applies: mean ± S.D. The method, boiled down:
(§1)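 HEK293 cells, with endogenous P-gp knocked down by lentiviral shRNA and puromycin selection, were transiently transfected with hexa-His human P-gp mutants. Cells were loaded with 0.53 μM rh123 (final) in DMEM pH 7.8 for 30 min at 37°C, chilled and washed, then effluxed into 37°C DMEM pH 7.4. Flow cytometry ran 5 min at 37°C (488/534 nm). Exponential-fit k was normalized to MRK16 surface staining. n≥3.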

Another data set deals with human P-gp Q773R (Homo sapiens, UniProt P08183, Q773R). Put plainly: Continuous monitoring of rh123 zero trans efflux, Q773R mutant. Type of data set: cell-based. Conditions: mean ± S.D. The method, boiled down: as §1
Data set [4] has as its target human P-gp Q773R/Y950F/Y953F (Homo sapiens, UniProt P08183, Q773R/Y950F/Y953F). Put plainly: Continuous monitoring of rh123 zero trans efflux, Q773R/Y950F/Y953F mutant. The following applies: expressed at the surface. Type of data set: cell-based. The method, boiled down: as §1
Data set [5] in a line: pKa and protonated fraction of propafenone analogs. The following applies: at intracellular pH, estimated from pKa. The data set is classed as physicochemical.
For data set [6] the following is noted: ref Ecker et al., 1999; cited from earlier work.

Read-outs that look alike come from different tables or passages of the source. A value given as a limit tells only on which side of the number the result lay.

Sequence of human P-gp Y953F (P08183 whole entry Y953F): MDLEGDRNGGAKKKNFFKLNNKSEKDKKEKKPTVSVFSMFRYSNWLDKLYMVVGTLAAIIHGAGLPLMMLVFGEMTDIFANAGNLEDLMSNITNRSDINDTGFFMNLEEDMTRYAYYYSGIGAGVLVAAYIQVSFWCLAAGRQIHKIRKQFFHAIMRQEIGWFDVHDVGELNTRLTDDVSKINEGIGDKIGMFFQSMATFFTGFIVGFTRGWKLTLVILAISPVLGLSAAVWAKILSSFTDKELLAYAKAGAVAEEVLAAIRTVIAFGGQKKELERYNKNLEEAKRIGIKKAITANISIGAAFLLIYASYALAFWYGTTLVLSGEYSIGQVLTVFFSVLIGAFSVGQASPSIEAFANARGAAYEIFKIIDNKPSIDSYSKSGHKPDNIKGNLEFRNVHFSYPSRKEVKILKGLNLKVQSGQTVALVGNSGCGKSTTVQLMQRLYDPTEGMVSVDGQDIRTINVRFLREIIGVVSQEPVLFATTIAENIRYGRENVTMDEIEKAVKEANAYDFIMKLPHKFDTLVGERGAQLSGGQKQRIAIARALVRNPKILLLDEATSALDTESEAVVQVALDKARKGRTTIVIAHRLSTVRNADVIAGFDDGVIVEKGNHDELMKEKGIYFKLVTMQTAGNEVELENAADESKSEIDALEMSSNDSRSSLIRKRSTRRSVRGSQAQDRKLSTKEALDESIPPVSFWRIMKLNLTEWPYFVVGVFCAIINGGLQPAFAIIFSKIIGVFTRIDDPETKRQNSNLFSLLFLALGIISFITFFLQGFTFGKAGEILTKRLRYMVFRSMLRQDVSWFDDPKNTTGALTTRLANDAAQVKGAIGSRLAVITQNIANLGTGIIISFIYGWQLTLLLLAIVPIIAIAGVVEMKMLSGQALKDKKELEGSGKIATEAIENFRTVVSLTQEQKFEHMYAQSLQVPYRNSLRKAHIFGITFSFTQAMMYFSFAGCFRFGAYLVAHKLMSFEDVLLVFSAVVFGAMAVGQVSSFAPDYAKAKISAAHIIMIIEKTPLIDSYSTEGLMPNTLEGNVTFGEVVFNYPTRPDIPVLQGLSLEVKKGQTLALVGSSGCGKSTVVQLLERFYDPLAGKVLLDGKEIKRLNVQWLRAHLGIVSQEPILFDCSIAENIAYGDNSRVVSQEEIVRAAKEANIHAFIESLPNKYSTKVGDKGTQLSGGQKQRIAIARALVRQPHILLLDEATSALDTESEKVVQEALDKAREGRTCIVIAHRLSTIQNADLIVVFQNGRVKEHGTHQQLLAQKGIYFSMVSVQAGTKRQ
T1 sequence (P08183 whole entry Q132R): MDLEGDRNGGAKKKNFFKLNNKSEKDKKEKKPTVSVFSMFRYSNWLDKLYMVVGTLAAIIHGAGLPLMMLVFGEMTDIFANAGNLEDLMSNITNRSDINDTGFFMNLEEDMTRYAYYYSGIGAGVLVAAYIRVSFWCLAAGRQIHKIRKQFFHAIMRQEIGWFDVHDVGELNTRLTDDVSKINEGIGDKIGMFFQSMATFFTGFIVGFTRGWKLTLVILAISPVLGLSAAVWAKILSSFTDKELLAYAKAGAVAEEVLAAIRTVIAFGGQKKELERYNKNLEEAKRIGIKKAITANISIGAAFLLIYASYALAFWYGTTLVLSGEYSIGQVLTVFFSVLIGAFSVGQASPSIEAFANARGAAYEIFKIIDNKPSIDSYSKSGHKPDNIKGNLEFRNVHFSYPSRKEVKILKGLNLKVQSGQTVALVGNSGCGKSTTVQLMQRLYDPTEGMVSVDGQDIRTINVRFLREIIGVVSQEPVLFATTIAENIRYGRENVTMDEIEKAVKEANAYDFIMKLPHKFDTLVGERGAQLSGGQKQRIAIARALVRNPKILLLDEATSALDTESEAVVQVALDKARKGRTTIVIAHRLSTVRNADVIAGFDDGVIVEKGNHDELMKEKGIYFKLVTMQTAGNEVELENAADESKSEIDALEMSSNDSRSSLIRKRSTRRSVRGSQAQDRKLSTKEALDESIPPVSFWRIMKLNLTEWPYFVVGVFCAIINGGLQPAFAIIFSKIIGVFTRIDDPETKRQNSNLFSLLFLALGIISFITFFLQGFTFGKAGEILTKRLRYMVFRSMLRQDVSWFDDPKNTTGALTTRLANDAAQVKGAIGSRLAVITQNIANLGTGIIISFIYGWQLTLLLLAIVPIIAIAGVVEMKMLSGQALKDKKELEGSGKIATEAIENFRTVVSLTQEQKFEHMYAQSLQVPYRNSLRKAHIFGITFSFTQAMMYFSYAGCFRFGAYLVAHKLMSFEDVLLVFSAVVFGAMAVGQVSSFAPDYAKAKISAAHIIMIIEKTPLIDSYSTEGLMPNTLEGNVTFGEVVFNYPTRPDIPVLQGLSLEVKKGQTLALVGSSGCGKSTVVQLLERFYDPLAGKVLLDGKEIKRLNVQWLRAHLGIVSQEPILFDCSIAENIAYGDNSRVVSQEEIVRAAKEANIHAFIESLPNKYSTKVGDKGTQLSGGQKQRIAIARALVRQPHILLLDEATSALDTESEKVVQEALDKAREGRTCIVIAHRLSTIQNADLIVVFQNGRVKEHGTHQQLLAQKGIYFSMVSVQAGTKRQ
Sequence of human P-gp wild-type (P08183 whole entry): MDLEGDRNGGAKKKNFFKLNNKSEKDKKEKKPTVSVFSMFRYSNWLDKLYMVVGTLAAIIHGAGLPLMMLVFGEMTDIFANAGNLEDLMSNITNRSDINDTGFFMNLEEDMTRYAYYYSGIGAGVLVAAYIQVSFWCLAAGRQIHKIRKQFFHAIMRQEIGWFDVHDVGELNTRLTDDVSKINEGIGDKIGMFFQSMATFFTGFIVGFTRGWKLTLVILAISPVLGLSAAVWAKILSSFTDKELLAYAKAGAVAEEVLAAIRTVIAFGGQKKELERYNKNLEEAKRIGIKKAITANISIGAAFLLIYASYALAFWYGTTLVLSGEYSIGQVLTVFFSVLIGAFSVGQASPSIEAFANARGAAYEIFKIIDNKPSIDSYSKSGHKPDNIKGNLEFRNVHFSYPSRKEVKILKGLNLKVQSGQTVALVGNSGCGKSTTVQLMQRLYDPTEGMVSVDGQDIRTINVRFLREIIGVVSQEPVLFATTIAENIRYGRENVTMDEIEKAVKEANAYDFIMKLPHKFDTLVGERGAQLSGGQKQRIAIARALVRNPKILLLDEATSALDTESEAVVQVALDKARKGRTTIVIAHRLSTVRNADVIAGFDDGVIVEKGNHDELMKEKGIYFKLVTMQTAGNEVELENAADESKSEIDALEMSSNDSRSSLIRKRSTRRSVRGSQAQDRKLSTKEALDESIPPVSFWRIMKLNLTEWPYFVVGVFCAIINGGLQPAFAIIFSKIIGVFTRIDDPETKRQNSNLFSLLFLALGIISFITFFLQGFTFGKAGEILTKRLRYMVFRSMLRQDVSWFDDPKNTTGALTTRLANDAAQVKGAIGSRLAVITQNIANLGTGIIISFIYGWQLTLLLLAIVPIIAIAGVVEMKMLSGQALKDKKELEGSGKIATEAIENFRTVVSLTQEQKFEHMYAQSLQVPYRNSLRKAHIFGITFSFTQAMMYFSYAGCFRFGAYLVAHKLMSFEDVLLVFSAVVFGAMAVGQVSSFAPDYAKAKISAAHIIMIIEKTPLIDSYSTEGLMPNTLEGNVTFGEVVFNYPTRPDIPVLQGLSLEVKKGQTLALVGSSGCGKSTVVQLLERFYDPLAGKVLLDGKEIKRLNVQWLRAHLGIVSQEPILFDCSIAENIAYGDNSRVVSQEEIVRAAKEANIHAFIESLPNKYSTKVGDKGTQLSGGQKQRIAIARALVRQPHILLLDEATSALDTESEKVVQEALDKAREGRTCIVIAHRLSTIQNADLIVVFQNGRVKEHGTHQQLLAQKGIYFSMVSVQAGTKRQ
Sequence of human P-gp Y950F/Y953F (P08183 whole entry Y950F/Y953F): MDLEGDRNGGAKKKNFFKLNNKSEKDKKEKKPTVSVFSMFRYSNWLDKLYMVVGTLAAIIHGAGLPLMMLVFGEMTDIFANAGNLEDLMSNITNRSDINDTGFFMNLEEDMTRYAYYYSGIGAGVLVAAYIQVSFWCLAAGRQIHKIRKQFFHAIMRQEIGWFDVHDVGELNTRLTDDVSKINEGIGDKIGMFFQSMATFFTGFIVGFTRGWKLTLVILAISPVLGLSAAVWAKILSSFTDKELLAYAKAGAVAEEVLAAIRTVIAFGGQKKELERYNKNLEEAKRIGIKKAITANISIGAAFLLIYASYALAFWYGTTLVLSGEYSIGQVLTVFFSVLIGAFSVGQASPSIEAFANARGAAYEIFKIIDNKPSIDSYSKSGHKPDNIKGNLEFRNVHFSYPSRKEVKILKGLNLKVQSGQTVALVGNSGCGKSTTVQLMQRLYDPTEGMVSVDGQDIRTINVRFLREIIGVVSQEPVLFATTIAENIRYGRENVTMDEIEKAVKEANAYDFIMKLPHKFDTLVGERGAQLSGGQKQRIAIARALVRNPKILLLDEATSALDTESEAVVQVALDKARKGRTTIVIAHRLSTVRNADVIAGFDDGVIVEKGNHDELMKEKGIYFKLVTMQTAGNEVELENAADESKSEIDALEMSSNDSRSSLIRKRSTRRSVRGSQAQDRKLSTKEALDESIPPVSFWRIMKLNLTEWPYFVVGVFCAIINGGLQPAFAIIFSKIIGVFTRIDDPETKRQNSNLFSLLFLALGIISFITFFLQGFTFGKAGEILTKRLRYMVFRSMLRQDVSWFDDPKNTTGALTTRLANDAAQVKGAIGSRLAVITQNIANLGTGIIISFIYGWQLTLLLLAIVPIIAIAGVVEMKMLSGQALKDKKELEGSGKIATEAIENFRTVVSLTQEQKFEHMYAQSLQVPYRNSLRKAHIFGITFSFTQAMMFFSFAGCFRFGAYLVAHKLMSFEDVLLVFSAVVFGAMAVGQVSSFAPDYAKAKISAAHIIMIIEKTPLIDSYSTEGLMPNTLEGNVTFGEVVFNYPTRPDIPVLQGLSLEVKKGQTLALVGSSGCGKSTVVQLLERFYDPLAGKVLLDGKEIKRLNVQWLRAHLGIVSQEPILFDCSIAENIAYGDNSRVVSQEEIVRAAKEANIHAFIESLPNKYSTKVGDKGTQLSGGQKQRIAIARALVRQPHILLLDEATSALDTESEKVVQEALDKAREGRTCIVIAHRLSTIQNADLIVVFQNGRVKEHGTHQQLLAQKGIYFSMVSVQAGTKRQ

Take `CCCN(CC(O)COc1ccccc1C(=O)CCc1ccccc1)C(=O)c1ccccc1` (stereo not drawn) [GPV366, N-(2-hydroxy-3-(2-(3-phenylpropanoyl)phenoxy)propyl)-N-propylbenzamide]: the concentration for half-maximal inhibition (IC50) came out at 2240 ± 391 nM on human P-gp wild-type; 2980 ± 79 nM against human P-gp Y950F; 15900 nM on human P-gp Y953F; 17800 nM at human P-gp Y950F/Y953F; 1070 ± 282 nM against human P-gp Q132R [1]; 966 ± 259 nM on human P-gp Q132R/Y950F. Further, at human P-gp Q132R/Y953F, the IC50 was 3260 ± 965 nM. For the same compound, the entries for the “fold change in IC50 relative to wild-type” value on human P-gp Y953F (Y953F mutant vs wild-type) and at human P-gp Y950F/Y953F (Y950F/Y953F mutant vs wild-type) were 7.1 fold and 8 fold, respectively. At human P-gp Q132R/Y953F, the “fold higher IC50 value than the Q132R mutation” value was 3.0 fold. Besides, the “fold change in IC50” value in data set [2] is recorded as 4.9 fold.
`COC(=O)c1ccccc1-c1c2ccc(=N)cc-2oc2cc(N)ccc12` [rh123, rhodamine123]: the results for the “rh123 efflux (fractional transport rate)” value on human P-gp Q132R [3] and at human P-gp Q773R were 75% ± 11% and 37% ± 8%, respectively. Besides, in data set [4], the rh123 efflux result is “no rh123 efflux was detectable”.
`O=C(CCc1ccccc1)c1ccccc1OCC(O)CN1CCN(c2ccc(F)cc2)CC1` (stereo not drawn) [GPV031, 1-(2-(3-(4-(4-fluorophenyl)piperazin-1-yl)-2-hydroxypropoxy)phenyl)-3-phenylpropan-1-one]: the IC50 amounted to 85 ± 22 nM against human P-gp wild-type; 238 ± 84 nM against human P-gp Y950F; 287 ± 109 nM at human P-gp Y953F; 630 ± 87 nM at human P-gp Y950F/Y953F; 521 ± 183 nM against human P-gp Q132R [1]. Further, the “fold difference in IC50 values for wild-type protein and the Q132R mutant” value at human P-gp Q132R [1] is given as “at least 3 fold”. The “fold higher IC50 value than the Q132R mutation” value at human P-gp Q132R/Y953F was 2.1 fold. For the same compound, the “fold change in IC50” value in data set [2] turned out to be 2.7 fold. The “percentage of protonated (charged) species” value in [5] is 60–70%. In addition, the pKa in data set [6] is 7.3.
On to `O=C(CCc1ccccc1)c1ccccc1OCC(O)CN1CCCCC1` (stereo not drawn) [GPV005], for which the IC50 at human P-gp wild-type (read-out: IC50 for inhibition of rh123 efflux, wild-type P-gp, HEK293 cells, 37°C, mean ± S.D.) came to 518 ± 141 nM; at human P-gp Y950F (read-out: IC50 for inhibition of rh123 efflux, Y950F mutant, HEK293 cells, mean ± S.D.), 1350 ± 229 nM; at human P-gp Y953F (read-out: IC50 for inhibition of rh123 efflux, Y953F mutant, HEK293 cells, mean ± S.D.), 1210 ± 362 nM; at human P-gp Q132R [1] (read-out: IC50 for inhibition of rh123 efflux, Q132R mutant, HEK293 cells, mean ± S.D.), 1410 ± 215 nM. Besides, the “fold difference in IC50 values for wild-type protein and the Q132R mutant” value on human P-gp Q132R [1] is listed as “at least 3 fold”. For the same compound, the “fold higher IC50 value than the Q132R mutation” value at human P-gp Q132R/Y953F is recorded as 1.5 fold. The “fold change in IC50” value in [2] stood at 2.3 fold. Besides, the “percentage of protonated (charged) species” value in [5] was > 90%. In addition, the pKa in data set [6] is 8.4.
